{
  "source": "paper PMC6129214",
  "about": "(Nature medicine, 2018)",
  "key": {"[1]": {"tested_on": "platelet aggregation", "assay": "Mouse ex vivo platelet aggregometry in PRP", "details": "ADP 1 μM, choline-supplemented mice", "how_it_was_run": "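Mice on a choline-supplemented (1% w/w) or control diet, with or without test compound in the diet (0.006% or 0.06% w/w, 2 weeks), are anaesthetized with ketamine 100 mg/kg and xylazine 10 mg/kg. Blood is drawn and PRP aggregation to 1 μM ADP is recorded as % of maximum amplitude per mouse. Plasma TMAO is also measured.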"}, "[2]": {"tested_on": "platelet aggregation", "assay": "Direct incubation of inhibitor with mouse PRP, platelet aggregometry", "type": "cell-based, mice", "details": "20 µM, with or without ADP"}, "[3]": {"tested_on": "carotid artery thrombus formation", "assay": "FeCl3-induced carotid artery injury thrombosis model", "type": "in vivo, mice", "details": "DMB 1.3% v/v; 0.06% IMC or 0.006% FMC in diet"}, "[4]": {"tested_on": "plasma TMAO", "assay": "Plasma TMAO levels", "type": "in vivo", "details": "mice on a choline-supplemented diet, data not shown"}},
  "data": [
    {"smiles": "CC(C)(C)CCO", "note": "[DMB, 3,3-dimethyl-1-butanol]", "values": [
      {"measurement": "effect on choline diet-enhanced ADP-dependent platelet aggregation in PRP", "setting": "[1]", "result": "significantly reduced"},
      {"measurement": "effect of direct incubation on platelet aggregometry responses, mouse PRP", "setting": "[2]", "result": "no effects"},
      {"measurement": "effect on choline diet-induced rise in TMAO and in vivo rate of clot formation", "setting": "[3]", "result": "attenuated"}
    ]},
    {"smiles": "Oc1ccc(/C=C/c2cc(O)cc(O)c2)cc1", "note": "[Resveratrol]", "values": [
      {"measurement": "effect on plasma TMAO levels in vivo", "setting": "[4]", "result": "showed no effect"}
    ]}
  ]
}
